Test results from ChEMBL document CHEMBL4706746, “Structural and in Vitro Functional Characterization of a Menthyl TRPM8 Antagonist Indicates Species-Dependent Regulation” (ACS Med Chem Lett, 2021).
Blank lines part the entries; values can stand above or below the molecule they belong to.

What was measured:
Type in all cases: cell-based
[1] = target: T1, Transient receptor potential cation channel subfamily M member 8 (Homo sapiens, UniProt Q7Z2W7); assay: Antagonist activity at TRPM8 (unknown origin) expressed in CHO cells assessed as inhibition of D-1607-induced reduction in cell viability by measuring cell viability at 10 uM by celltiter-glo ATP chemiluminescence assay relative to control; conditions: filed as antagonist
Target sequence in this assay (Q7Z2W7 whole entry, looked up): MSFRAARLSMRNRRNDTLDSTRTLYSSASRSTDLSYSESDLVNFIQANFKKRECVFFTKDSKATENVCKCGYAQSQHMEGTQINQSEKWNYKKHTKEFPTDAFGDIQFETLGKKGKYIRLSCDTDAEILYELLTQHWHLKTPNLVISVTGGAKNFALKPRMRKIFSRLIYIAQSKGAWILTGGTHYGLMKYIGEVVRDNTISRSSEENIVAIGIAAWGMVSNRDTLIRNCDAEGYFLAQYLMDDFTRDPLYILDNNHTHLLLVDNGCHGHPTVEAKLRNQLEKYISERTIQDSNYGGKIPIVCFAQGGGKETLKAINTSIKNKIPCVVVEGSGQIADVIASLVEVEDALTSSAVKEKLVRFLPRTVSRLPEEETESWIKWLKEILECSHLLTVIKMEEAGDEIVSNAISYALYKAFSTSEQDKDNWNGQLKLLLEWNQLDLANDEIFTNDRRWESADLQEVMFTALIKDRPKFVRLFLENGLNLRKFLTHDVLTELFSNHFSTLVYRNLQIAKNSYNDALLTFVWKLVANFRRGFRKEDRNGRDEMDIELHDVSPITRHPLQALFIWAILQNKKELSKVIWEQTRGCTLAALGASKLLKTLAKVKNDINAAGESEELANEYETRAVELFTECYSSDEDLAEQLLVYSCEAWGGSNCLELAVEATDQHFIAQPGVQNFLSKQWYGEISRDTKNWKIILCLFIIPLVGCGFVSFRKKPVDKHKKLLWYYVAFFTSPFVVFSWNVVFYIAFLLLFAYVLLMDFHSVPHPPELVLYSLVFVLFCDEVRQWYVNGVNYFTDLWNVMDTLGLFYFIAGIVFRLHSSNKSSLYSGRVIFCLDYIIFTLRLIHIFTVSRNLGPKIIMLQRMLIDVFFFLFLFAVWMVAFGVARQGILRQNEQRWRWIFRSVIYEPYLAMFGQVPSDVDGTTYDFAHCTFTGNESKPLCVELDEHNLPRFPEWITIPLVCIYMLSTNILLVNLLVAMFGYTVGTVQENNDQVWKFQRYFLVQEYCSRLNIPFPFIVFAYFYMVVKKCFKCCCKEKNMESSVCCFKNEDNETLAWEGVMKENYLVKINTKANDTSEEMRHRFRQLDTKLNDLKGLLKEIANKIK

[2] = target: T1, Transient receptor potential cation channel subfamily M member 8; assay: Antagonist activity at recombinant human TRPM8 transiently expressed in HEK293 cells assessed as inhibition of menthol-induced calcium flux by whole-cell patch-clamp electrophysiological method
Method in brief: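 Whole-cell patch clamp of HEK293 cells transiently transfected with human TRPM8. Currents were evoked by 500 μM menthol and recorded at +80 mV. Test compound was applied at 1 nM–0.1 mM. Currents were normalized and fitted for IC50. n = 3 cells, SEM.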
Target sequence in this assay (Q7Z2W7 whole entry): as the sequence (Q7Z2W7 whole entry, looked up) above

[3] = target: Transient receptor potential cation channel subfamily A member 1 (Rattus norvegicus, UniProt Q6RI86); assay: Agonist activity at recombinant rat TRPA1 stably expressed in HEK293 cells assessed as increase in intracellular calcium release by Fluo-4AM dye based fluorescence assay
[4] = target: T2, Transient receptor potential cation channel subfamily M member 8 (Rattus norvegicus, UniProt Q8R455); assay: Antagonist activity at recombinant rat TRPM8 stably expressed in HEK293 cells assessed as inhibition of icilin-induced intracellular calcium level preincubated for 5 mins followed by icilin addition by Fluo-4Am dye based fluorescence assay
[5] = target: Transient receptor potential cation channel subfamily A member 1 (Homo sapiens) (UniProt O75762); assay: Antagonist activity at recombinant human TRPA1 stably expressed in HEK293 cells assessed as inhibition of AITC-induced calcium flux at 333 uM preincubated for 5 mins followed by AITC addition and measured after 180 secs by Fluo-8 Calcium dye based fluorescence assay relative to control; conditions: time 8.0 min
Method in brief: (§1)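 Ca2+ flux assay in HEK293 cells stably expressing human TRPA1 or TRPV1. Test compound was given at 66.7–333 μM, then cells were challenged with agonist at its EC80: AITC 10 μM for TRPA1, capsaicin 0.1 μM for TRPV1. % inhibition is normalized to the EC80 agonist response. n = 3.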

[6] = target: Transient receptor potential cation channel subfamily A member 1 (Homo sapiens) (UniProt O75762); assay: Agonist activity at recombinant human TRPA1 stably expressed in HEK293 cells at 267 uM measured after 180 secs by Fluo-8 Calcium dye based fluorescence assay relative to control; conditions: time 180.0 sec
Method in brief: (§2)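 Ca2+ flux assay in HEK293 cells stably expressing human TRPA1 or TRPV1. Test concentrations were 66.7–333 μM, applied alone. Response is expressed as % activation, normalized to the Emax agonist concentration: AITC 300 μM for TRPA1, capsaicin 3 μM for TRPV1. n = 3.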

[7] = target: Transient receptor potential cation channel subfamily A member 1 (Homo sapiens) (UniProt O75762); assay: Antagonist activity at recombinant human TRPA1 stably expressed in HEK293 cells assessed as inhibition of AITC-induced calcium flux at 267 uM preincubated for 5 mins followed by AITC addition and measured after 180 secs by Fluo-8 Calcium dye based fluorescence assay relative to control; conditions: time 8.0 min; method in brief: as §1
[8] = target: Transient receptor potential cation channel subfamily V member 1 (Homo sapiens) (UniProt Q8NER1); assay: Agonist activity at recombinant human TRPV1 stably expressed in HEK293 cells at 333 uM measured after 180 secs by Fluo-8 Calcium dye based fluorescence assay relative to control; conditions: time 180.0 sec; method in brief: as §2
[9] = target: T1, Transient receptor potential cation channel subfamily M member 8; assay: Antagonist activity at recombinant human TRPM8 stably expressed in HEK293 cells assessed as inhibition of icilin-induced intracellular calcium level by Fluo-4NW probe based fluorescence assay
Method in brief: (§3)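 Fluo-4 NW calcium imaging in HEK293 cells expressing human or rat TRPM8. Agonist was 500 nM icilin or 100 μM menthol, with test compound at 0.1–10 μM. IC50 was taken from concentration–response curves. Mean ± SEM, n = 3, N = 3.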
Target sequence in this assay (Q7Z2W7 whole entry): as the sequence (Q7Z2W7 whole entry, looked up) above

[10] = target: Transient receptor potential cation channel subfamily A member 1 (Homo sapiens) (UniProt O75762); assay: Agonist activity at recombinant human TRPA1 stably expressed in HEK293 cells at 333 uM measured after 180 secs by Fluo-8 Calcium dye based fluorescence assay relative to control; conditions: time 180.0 sec; method in brief: as §2
[11] = target: Transient receptor potential cation channel subfamily V member 1 (Homo sapiens) (UniProt Q8NER1); assay: Agonist activity at recombinant human TRPV1 stably expressed in HEK293 cells at 267 uM measured after 180 secs by Fluo-8 Calcium dye based fluorescence assay relative to control; conditions: time 180.0 sec; method in brief: as §2
[12] = target: T2, Transient receptor potential cation channel subfamily M member 8; assay: Antagonist activity at recombinant rat TRPM8 stably expressed in HEK293 cells assessed as inhibition of menthol-induced intracellular calcium level by Fluo-4NW probe based fluorescence assay; method in brief: as §3
Homo sapiens [13] = species: Homo sapiens; assay: Selectivity ratio of IC50 for antagonist activity at human TRPV1 stably expressed in HEK293 cells to IC50 for antagonist activity at recombinant human TRPM8 stably expressed in HEK293 cells
[14] = target: Transient receptor potential cation channel subfamily V member 1 (Homo sapiens) (UniProt Q8NER1); assay: Antagonist activity at recombinant human TRPV1 stably expressed in HEK293 cells assessed as inhibition of capsaicin-induced calcium flux at 267 uM preincubated for 5 mins followed by capsaicin addition and measured after 180 secs by Fluo-8 Calcium dye based fluorescence assay relative to control; conditions: time 8.0 min; method in brief: as §1
[15] = target: T1, Transient receptor potential cation channel subfamily M member 8; assay: Antagonist activity at recombinant human TRPM8 stably expressed in HEK293 cells assessed as inhibition of menthol-induced intracellular calcium level by Fluo-4NW probe based fluorescence assay; method in brief: as §3
Target sequence in this assay (Q7Z2W7 whole entry): as the sequence (Q7Z2W7 whole entry, looked up) above

[16] = target: T2, Transient receptor potential cation channel subfamily M member 8; assay: Antagonist activity at recombinant rat TRPM8 stably expressed in HEK293 cells assessed as inhibition of icilin-induced intracellular calcium level by Fluo-4NW probe based fluorescence assay; method in brief: as §3
[17] = target: Transient receptor potential cation channel subfamily V member 1 (Homo sapiens) (UniProt Q8NER1); assay: Agonist activity at recombinant human TRPV1 stably expressed in HEK293 cells at 133 uM measured after 180 secs by Fluo-8 Calcium dye based fluorescence assay relative to control; conditions: time 180.0 sec; method in brief: as §2
Homo sapiens [18] = species: Homo sapiens; assay: Selectivity ratio of IC50 for antagonist activity at human TRPA1 stably expressed in HEK293 cells to IC50 for antagonist activity at recombinant human TRPM8 stably expressed in HEK293 cells
[19] = target: Transient receptor potential cation channel subfamily V member 1 (Homo sapiens) (UniProt Q8NER1); assay: Agonist activity at recombinant human TRPV1 stably expressed in HEK293 cells at 66.7 uM measured after 180 secs by Fluo-8 Calcium dye based fluorescence assay relative to control; conditions: time 180.0 sec; method in brief: as §2
[20] = target: Transient receptor potential cation channel subfamily V member 1 (Homo sapiens) (UniProt Q8NER1); assay: Antagonist activity at recombinant human TRPV1 stably expressed in HEK293 cells assessed as inhibition of capsaicin-induced calcium flux at 200 uM preincubated for 5 mins followed by capsaicin addition and measured after 180 secs by Fluo-8 Calcium dye based fluorescence assay relative to control; conditions: time 8.0 min; method in brief: as §1
[21] = target: Transient receptor potential cation channel subfamily A member 1 (Homo sapiens) (UniProt O75762); assay: Antagonist activity at recombinant human TRPA1 stably expressed in HEK293 cells assessed as inhibition of AITC-induced calcium flux at 133 uM preincubated for 5 mins followed by AITC addition and measured after 180 secs by Fluo-8 Calcium dye based fluorescence assay relative to control; conditions: time 8.0 min; method in brief: as §1
[22] = target: Transient receptor potential cation channel subfamily V member 1 (Homo sapiens) (UniProt Q8NER1); assay: Antagonist activity at recombinant human TRPV1 stably expressed in HEK293 cells assessed as inhibition of capsaicin-induced calcium flux at 133 uM preincubated for 5 mins followed by capsaicin addition and measured after 180 secs by Fluo-8 Calcium dye based fluorescence assay relative to control; conditions: time 8.0 min; method in brief: as §1
[23] = target: Transient receptor potential cation channel subfamily A member 1 (Homo sapiens) (UniProt O75762); assay: Antagonist activity at recombinant human TRPA1 stably expressed in HEK293 cells assessed as inhibition of AITC-induced calcium flux at 66.7 uM preincubated for 5 mins followed by AITC addition and measured after 180 secs by Fluo-8 Calcium dye based fluorescence assay relative to control; conditions: time 8.0 min; method in brief: as §1
[24] = target: Transient receptor potential cation channel subfamily A member 1 (Homo sapiens) (UniProt O75762); assay: Agonist activity at recombinant human TRPA1 stably expressed in HEK293 cells at 133 uM measured after 180 secs by Fluo-8 Calcium dye based fluorescence assay relative to control; conditions: time 180.0 sec; method in brief: as §2
[25] = target: Transient receptor potential cation channel subfamily V member 1 (Homo sapiens) (UniProt Q8NER1); assay: Antagonist activity at recombinant human TRPV1 stably expressed in HEK293 cells assessed as inhibition of capsaicin-induced calcium flux at 66.7 uM preincubated for 5 mins followed by capsaicin addition and measured after 180 secs by Fluo-8 Calcium dye based fluorescence assay relative to control; conditions: time 8.0 min; method in brief: as §1
[26] = target: Transient receptor potential cation channel subfamily V member 1 (Homo sapiens) (UniProt Q8NER1); assay: Antagonist activity at recombinant human TRPV1 stably expressed in HEK293 cells assessed as inhibition of capsaicin-induced calcium flux at 333 uM preincubated for 5 mins followed by capsaicin addition and measured after 180 secs by Fluo-8 Calcium dye based fluorescence assay relative to control; conditions: time 8.0 min; method in brief: as §1
[27] = target: Transient receptor potential cation channel subfamily A member 1 (Homo sapiens) (UniProt O75762); assay: Antagonist activity at recombinant human TRPA1 stably expressed in HEK293 cells assessed as inhibition of AITC-induced calcium flux at 200 uM preincubated for 5 mins followed by AITC addition and measured after 180 secs by Fluo-8 Calcium dye based fluorescence assay relative to control; conditions: time 8.0 min; method in brief: as §1
[28] = target: Transient receptor potential cation channel subfamily A member 1 (Homo sapiens) (UniProt O75762); assay: Agonist activity at recombinant human TRPA1 stably expressed in HEK293 cells at 200 uM measured after 180 secs by Fluo-8 Calcium dye based fluorescence assay relative to control; conditions: time 180.0 sec; method in brief: as §2
[29] = target: Transient receptor potential cation channel subfamily V member 1 (Homo sapiens) (UniProt Q8NER1); assay: Agonist activity at recombinant human TRPV1 stably expressed in HEK293 cells at 200 uM measured after 180 secs by Fluo-8 Calcium dye based fluorescence assay relative to control; conditions: time 180.0 sec; method in brief: as §2
[30] = target: Transient receptor potential cation channel subfamily A member 1 (Homo sapiens) (UniProt O75762); assay: Agonist activity at recombinant human TRPA1 stably expressed in HEK293 cells at 66.7 uM measured after 180 secs by Fluo-8 Calcium dye based fluorescence assay relative to control; conditions: time 180.0 sec; method in brief: as §2

T2 sequence (Q8R455 whole entry): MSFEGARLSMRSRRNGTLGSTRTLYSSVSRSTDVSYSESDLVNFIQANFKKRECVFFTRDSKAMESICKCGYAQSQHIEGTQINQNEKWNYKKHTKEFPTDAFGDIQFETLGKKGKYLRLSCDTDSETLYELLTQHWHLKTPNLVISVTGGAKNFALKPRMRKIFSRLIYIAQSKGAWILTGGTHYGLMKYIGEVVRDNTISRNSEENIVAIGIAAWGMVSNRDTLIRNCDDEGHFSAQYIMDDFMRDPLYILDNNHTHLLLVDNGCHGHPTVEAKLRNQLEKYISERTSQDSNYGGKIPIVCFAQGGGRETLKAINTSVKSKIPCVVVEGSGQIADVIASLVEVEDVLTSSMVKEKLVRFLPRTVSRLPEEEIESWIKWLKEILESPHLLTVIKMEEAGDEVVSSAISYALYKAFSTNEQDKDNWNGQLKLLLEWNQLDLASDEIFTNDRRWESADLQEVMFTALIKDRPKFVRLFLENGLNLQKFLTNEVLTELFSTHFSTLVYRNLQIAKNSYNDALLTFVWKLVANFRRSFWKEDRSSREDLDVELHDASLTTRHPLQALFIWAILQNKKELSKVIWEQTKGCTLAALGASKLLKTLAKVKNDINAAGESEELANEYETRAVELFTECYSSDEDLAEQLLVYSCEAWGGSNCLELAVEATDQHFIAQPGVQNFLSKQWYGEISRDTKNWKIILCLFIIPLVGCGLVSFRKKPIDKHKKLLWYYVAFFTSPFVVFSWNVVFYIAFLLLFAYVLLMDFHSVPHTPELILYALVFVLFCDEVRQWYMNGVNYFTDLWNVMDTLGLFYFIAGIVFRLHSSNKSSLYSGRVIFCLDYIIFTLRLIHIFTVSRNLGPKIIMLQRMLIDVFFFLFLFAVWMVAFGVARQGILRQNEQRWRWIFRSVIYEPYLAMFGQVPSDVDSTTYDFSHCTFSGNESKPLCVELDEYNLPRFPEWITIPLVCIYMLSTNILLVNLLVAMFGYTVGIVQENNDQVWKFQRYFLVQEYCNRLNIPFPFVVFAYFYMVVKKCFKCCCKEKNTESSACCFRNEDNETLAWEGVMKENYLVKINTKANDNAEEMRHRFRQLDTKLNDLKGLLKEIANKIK
Chain of Transient receptor potential cation channel subfamily V member 1 (Homo sapiens) (Q8NER1 whole entry): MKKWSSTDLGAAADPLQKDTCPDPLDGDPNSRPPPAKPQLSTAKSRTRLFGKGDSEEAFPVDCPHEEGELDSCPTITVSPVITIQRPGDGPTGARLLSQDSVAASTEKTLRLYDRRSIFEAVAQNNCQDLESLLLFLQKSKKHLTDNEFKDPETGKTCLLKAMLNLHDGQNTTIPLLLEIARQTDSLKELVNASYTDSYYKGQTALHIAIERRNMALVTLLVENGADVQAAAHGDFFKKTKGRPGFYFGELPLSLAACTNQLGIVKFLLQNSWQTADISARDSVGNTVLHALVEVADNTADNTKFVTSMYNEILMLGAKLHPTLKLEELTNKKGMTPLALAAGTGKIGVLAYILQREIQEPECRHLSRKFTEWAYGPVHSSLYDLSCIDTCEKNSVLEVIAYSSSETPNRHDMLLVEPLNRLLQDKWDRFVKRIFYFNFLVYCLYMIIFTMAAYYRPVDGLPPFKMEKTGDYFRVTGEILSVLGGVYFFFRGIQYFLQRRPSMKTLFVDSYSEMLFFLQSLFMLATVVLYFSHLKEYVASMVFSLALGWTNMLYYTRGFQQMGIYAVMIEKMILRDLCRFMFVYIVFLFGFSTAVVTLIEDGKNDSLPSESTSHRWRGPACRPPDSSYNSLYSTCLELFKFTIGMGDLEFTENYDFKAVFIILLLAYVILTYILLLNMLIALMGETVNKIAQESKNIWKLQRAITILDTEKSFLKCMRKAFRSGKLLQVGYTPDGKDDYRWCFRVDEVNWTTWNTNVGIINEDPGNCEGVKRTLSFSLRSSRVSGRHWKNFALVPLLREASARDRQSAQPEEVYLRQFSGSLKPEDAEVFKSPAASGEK
Chain of Transient receptor potential cation channel subfamily A member 1 (Homo sapiens) (O75762 whole entry): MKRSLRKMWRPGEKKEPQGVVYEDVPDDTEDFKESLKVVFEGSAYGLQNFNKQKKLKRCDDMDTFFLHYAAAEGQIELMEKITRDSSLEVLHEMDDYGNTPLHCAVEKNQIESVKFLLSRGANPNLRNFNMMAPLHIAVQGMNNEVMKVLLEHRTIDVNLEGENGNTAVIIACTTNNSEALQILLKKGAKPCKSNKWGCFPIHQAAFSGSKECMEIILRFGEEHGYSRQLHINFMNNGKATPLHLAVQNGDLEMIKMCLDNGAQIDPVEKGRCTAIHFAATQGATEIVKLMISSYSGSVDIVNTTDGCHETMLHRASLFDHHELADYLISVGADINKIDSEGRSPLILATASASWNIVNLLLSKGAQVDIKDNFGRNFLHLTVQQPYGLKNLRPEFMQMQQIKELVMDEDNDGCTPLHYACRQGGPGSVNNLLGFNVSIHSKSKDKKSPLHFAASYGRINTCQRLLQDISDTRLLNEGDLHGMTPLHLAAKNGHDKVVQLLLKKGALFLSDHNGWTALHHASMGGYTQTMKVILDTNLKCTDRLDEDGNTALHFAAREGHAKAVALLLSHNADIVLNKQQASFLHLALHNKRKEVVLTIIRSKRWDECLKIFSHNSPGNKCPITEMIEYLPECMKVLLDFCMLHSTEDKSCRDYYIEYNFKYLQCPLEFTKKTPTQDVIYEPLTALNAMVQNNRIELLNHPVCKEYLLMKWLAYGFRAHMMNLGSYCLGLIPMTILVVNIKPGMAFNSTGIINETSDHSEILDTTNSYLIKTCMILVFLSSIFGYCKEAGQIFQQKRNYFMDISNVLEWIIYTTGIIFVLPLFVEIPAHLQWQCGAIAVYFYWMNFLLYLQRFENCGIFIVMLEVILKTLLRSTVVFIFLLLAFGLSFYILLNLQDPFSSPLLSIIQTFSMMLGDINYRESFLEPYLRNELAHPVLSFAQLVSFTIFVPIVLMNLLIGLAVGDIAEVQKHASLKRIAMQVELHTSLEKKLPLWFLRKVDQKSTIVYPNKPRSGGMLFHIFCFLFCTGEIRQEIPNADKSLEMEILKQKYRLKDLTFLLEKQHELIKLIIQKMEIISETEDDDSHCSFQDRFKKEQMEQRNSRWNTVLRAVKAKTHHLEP

Compound: CC(C)[C@@H]1CC[C@@H](C)C[C@H]1OC(=O)N1CCc2ccccc2C1
Activity [1]: 112%

IC50 [2]: 2 µM
Compound: C=C1[C@H](C)CC[C@@H](C(C)C)[C@@H]1OC(=O)c1ccccc1

Compound: C=C(C)[C@@H]1CCC(C)=C[C@H]1c1c(O)cc(CCC)cc1O [CANNABIDIVARIN]
EC50 [3]: 0.42 µM
IC50 [4]: 0.9 µM

inhibition [5]: 11.9%
Activity [6]: 2.1%
inhibition [7]: 16.8%
Activity [8]: 7.9%
IC50 [9]: 1.8 µM
Activity [10]: 3.4%
Activity [11]: 4.57%
IC50 [12]: 0.117 µM
inhibition [14]: 6.79%
IC50 [15]: 0.805 µM
IC50 [16]: 0.521 µM
IC50 [2]: 0.7 µM
Activity [17]: 3.6%
Activity [19]: 1.3%
inhibition [20]: -5.89%
inhibition [21]: 24.9%
inhibition [22]: -7.44%
inhibition [23]: 18.3%
Activity [24]: -0.2%
inhibition [25]: -3.6%
inhibition [26]: 7.64%
inhibition [27]: 18.7%
Activity [28]: 0.95%
Activity [29]: 4.8%
Activity [30]: -0.83%
Compound: CC(C)[C@@H]1CC[C@@H](C)C[C@H]1NC(=O)c1ccc(-c2ccccc2)cc1
Ratio IC50 (Homo sapiens [13]): > 400
Ratio IC50 (Homo sapiens [18]): > 400
